Measurements as given in ChEMBL document CHEMBL5724801, “EUbOPEN Chemogenomics Library - Multiplex” (2024).
Values joined by “and” are separate entries in the source; they are usually repeats but may differ in a detail not shown here. Equal entries are not always repeated.

Tested on: Fibroblast
Assay: Multiplex assay against human fibroblast
Assay type: toxicity, cell-based
Outline: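 Live cells carried four stains from seeding: Hoechst33342, BioTracker Green Microtubule Cytoskeleton Dye, MitoTracker Red and Annexin V Alexa Fluor 680. They were imaged on a CQ1 microscope at 37°C and 5% CO2 after compound addition. Using CellPathfinder machine-learning gating, cells were split into Hoechst high-intensity objects or normal cells, normal cells into healthy, pyknosed or fragmented nuclei, and pyknosed cells into mitotic or apoptotic; tubulin, mitochondrial-mass and membrane-permeability phenotypes are per cents of healthy-nucleus cells.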

[1] = 12 h, 1 µM, compound concentration 1 uM
[2] = 12 h, 10 µM, compound concentration 10 uM
[3] = 24 h, 1 µM, compound concentration 1 uM
[4] = 24 h, 10 µM, compound concentration 10 uM
[5] = 48 h, 1 µM, compound concentration 1 uM
[6] = 48 h, 10 µM, compound concentration 10 uM

SMILES: CC(C)(C)c1cc(C(C)(C)C)c(NC(=O)c2c[nH]c3ccccc3c2=O)cc1O [IVACAFTOR]
- Population Apoptotic (%) [1]: 10.53% and 22.22%
- Population Healthy Nuclei (%) [1]: 60.13% and 75%
- Population Hoechst High Intensity Objects (%) [1]: 0%
- Population Membrane Permeable-Phenotype (%) [1]: 1.09% and 0.74%
- Population Mitotic Cells (%) [1]: 89.47% and 77.78%
- Population Normal (%) [1]: 100%
- Population Pyknosed Nuclei (%) [1]: 24.84% and 20%
- Population Tubulin-Different-Phenotype (%) [1]: 15.22% and 9.63%
- Total Cell Count [1]: 153 and 180
- Population Apoptotic (%) [2]: 15.07% and 33.33%
- Population Fragmented Nuclei (%) [2]: 15.18% and 7.21%
- Population Healthy Nuclei (%) [2]: 46.6% and 73.87%
- Population Hoechst High Intensity Objects (%) [2]: 0%
- Population Membrane Permeable-Phenotype (%) [2]: 0% and 3.05%
- Population Mitochondria Different-Phenotype (%) [2]: 21.35% and 13.41%
- Population Mitotic Cells (%) [2]: 84.93% and 66.67%
- Population Normal (%) [2]: 100%
- Population Pyknosed Nuclei (%) [2]: 38.22% and 18.92%
- Population Tubulin-Different-Phenotype (%) [2]: 24.72% and 29.27%
- Total Cell Count [2]: 191 and 222
- Population Apoptotic (%) [3]: 2.7% and 8%
- Population Fragmented Nuclei (%) [3]: 9.82% and 4.92%
- Population Healthy Nuclei (%) [3]: 67.48% and 81.42%
- Population Hoechst High Intensity Objects (%) [3]: 0%
- Population Membrane Permeable-Phenotype (%) [3]: 3.64% and 2.01%
- Population Mitochondria Different-Phenotype (%) [3]: 10.91% and 10.07%
- Population Mitotic Cells (%) [3]: 97.3% and 92%
- Population Normal (%) [3]: 100%
- Population Pyknosed Nuclei (%) [3]: 22.7% and 13.66%
- Population Tubulin-Different-Phenotype (%) [3]: 11.82% and 11.41%
- Total Cell Count [3]: 163 and 183
- Population Apoptotic (%) [4]: 13.85% and 28.57%
- Population Fragmented Nuclei (%) [4]: 9.6% and 8.97%
- Population Healthy Nuclei (%) [4]: 53.67% and 78.48%
- Population Hoechst High Intensity Objects (%) [4]: 0%
- Population Membrane Permeable-Phenotype (%) [4]: 2.11% and 0.57%
- Population Mitochondria Different-Phenotype (%) [4]: 21.05% and 24.57%
- Population Mitotic Cells (%) [4]: 86.15% and 71.43%
- Population Normal (%) [4]: 100%
- Population Pyknosed Nuclei (%) [4]: 36.72% and 12.56%
- Population Tubulin-Different-Phenotype (%) [4]: 45.26% and 44%
- Total Cell Count [4]: 177 and 223
- Population Fragmented Nuclei (%) [5]: 10.22% and 4.66%
- Population Healthy Nuclei (%) [5]: 83.33% and 86.53%
- Population Hoechst High Intensity Objects (%) [5]: 0%
- Population Membrane Permeable-Phenotype (%) [5]: 1.94% and 0%
- Population Mitotic Cells (%) [5]: 75% and 94.12%
- Population Normal (%) [5]: 100%
- Population Pyknosed Nuclei (%) [5]: 6.45% and 8.81%
- Population Tubulin-Different-Phenotype (%) [5]: 7.74% and 11.98%
- Total Cell Count [5]: 186 and 193
- Population Apoptotic (%) [6]: 21.88% and 28.57%
- Population Fragmented Nuclei (%) [6]: 11.48% and 7.92%
- Population Healthy Nuclei (%) [6]: 73.21% and 86.25%
- Population Hoechst High Intensity Objects (%) [6]: 0%
- Population Membrane Permeable-Phenotype (%) [6]: 0.65% and 0.97%
- Population Mitochondria Different-Phenotype (%) [6]: 25.49% and 13.53%
- Population Mitotic Cells (%) [6]: 78.12% and 71.43%
- Population Normal (%) [6]: 100%
- Population Pyknosed Nuclei (%) [6]: 15.31% and 5.83%
- Population Tubulin-Different-Phenotype (%) [6]: 24.18% and 39.61%
- Total Cell Count [6]: 209 and 240

SMILES: Cc1ccccc1C(=O)Nc1ccc(C(=O)N2CCCC(N(C)C)c3ccccc32)cc1.Cl (configuration not stated)
- Population Apoptotic (%) [1]: 52% and 36%
- Population Fragmented Nuclei (%) [1]: 16% and 22%
- Population Healthy Nuclei (%) [1]: 71% and 55%
- Population Hoechst High Intensity Objects (%) [1]: 0% and 1%
- Population Membrane Permeable-Phenotype (%) [1]: 0% and 10%
- Population Mitochondria Different-Phenotype (%) [1]: 5% and 3%
- Population Mitotic Cells (%) [1]: 47% and 63%
- Population Normal (%) [1]: 100% and 98%
- Population Pyknosed Nuclei (%) [1]: 12% and 21%
- Population Tubulin-Different-Phenotype (%) [1]: 31% and 45%
- Total Cell Count [1]: 167 and 155
- Population Apoptotic (%) [2]: 58% and 45%
- Population Fragmented Nuclei (%) [2]: 26% and 29%
- Population Healthy Nuclei (%) [2]: 50% and 47%
- Population Hoechst High Intensity Objects (%) [2]: 1% and 4%
- Population Membrane Permeable-Phenotype (%) [2]: 1% and 4%
- Population Mitochondria Different-Phenotype (%) [2]: 12%
- Population Mitotic Cells (%) [2]: 41% and 54%
- Population Normal (%) [2]: 98% and 95%
- Population Pyknosed Nuclei (%) [2]: 22% and 23%
- Population Tubulin-Different-Phenotype (%) [2]: 70% and 61%
- Total Cell Count [2]: 108 and 109
- Population Apoptotic (%) [3]: 38% and 43%
- Population Fragmented Nuclei (%) [3]: 15% and 28%
- Population Healthy Nuclei (%) [3]: 76% and 49%
- Population Hoechst High Intensity Objects (%) [3]: 1% and 5%
- Population Membrane Permeable-Phenotype (%) [3]: 0% and 8%
- Population Mitochondria Different-Phenotype (%) [3]: 8% and 2%
- Population Mitotic Cells (%) [3]: 61% and 56%
- Population Normal (%) [3]: 98% and 94%
- Population Pyknosed Nuclei (%) [3]: 8% and 21%
- Population Tubulin-Different-Phenotype (%) [3]: 30% and 50%
- Total Cell Count [3]: 160 and 157
- Population Apoptotic (%) [4]: 58% and 57%
- Population Fragmented Nuclei (%) [4]: 30% and 37%
- Population Healthy Nuclei (%) [4]: 58% and 42%
- Population Hoechst High Intensity Objects (%) [4]: 1% and 4%
- Population Membrane Permeable-Phenotype (%) [4]: 0% and 9%
- Population Mitochondria Different-Phenotype (%) [4]: 12% and 11%
- Population Mitotic Cells (%) [4]: 41% and 42%
- Population Normal (%) [4]: 98% and 95%
- Population Pyknosed Nuclei (%) [4]: 11% and 20%
- Population Tubulin-Different-Phenotype (%) [4]: 68% and 72%
- Total Cell Count [4]: 111 and 107
- Population Apoptotic (%) [5]: 33% and 53%
- Population Fragmented Nuclei (%) [5]: 13% and 32%
- Population Healthy Nuclei (%) [5]: 79% and 50%
- Population Hoechst High Intensity Objects (%) [5]: 3%
- Population Membrane Permeable-Phenotype (%) [5]: 0% and 8%
- Population Mitochondria Different-Phenotype (%) [5]: 4% and 5%
- Population Mitotic Cells (%) [5]: 66% and 46%
- Population Normal (%) [5]: 96%
- Population Pyknosed Nuclei (%) [5]: 7% and 17%
- Population Tubulin-Different-Phenotype (%) [5]: 28% and 54%
- Total Cell Count [5]: 158 and 155
- Population Apoptotic (%) [6]: 91% and 73%
- Population Fragmented Nuclei (%) [6]: 24% and 43%
- Population Healthy Nuclei (%) [6]: 60% and 43%
- Population Hoechst High Intensity Objects (%) [6]: 7% and 3%
- Population Membrane Permeable-Phenotype (%) [6]: 0% and 8%
- Population Mitochondria Different-Phenotype (%) [6]: 12% and 14%
- Population Normal (%) [6]: 92% and 96%
- Population Pyknosed Nuclei (%) [6]: 14% and 13%
- Population Tubulin-Different-Phenotype (%) [6]: 51% and 70%
- Total Cell Count [6]: 88 and 113
